Results reported in PMC3150598 (Journal of medicinal chemistry, 2011).

Key:
[1] = Blood half-life of 1a after i.v. or p.o. administration; type: in vivo, C57BL/6 mice; details: for dosed compound still present in whole blood: i.v., after initial burst phase
[2] = system: HDACs 1–9; test: HDAC assay: biochemical profiling against purified HDAC isoforms
[3] = Biodistribution of 1a after i.v. injection; type: in vivo, C57BL/6 mice; details: 1 hour and 3 hours after i.v. injection
How it was run: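 Six C57BL/6 mice received 241 ± 18 μCi of the 18F-labelled test compound by tail-vein i.v. injection. Groups were killed at 1 h (n=3) and 3 h (n=3) post-injection. Tissues were excised and weighed, and radioactivity was gamma-counted and expressed as %ID/g.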

[4] = system: A2780 human ovarian cancer cells; test: PET-CT of A2780 tumor xenograft before and after competition with cold SAHA; type: in vivo, Nu/Nu mice; details: after systemic administration
[5] = system: HDAC; details: cited from earlier work
[6] = system: HDAC; details: cited from earlier work; remark: listed apart in the source

Compound: O=C(CCCCCCC(=O)Nc1ccc([18F])cc1)NO [1a, 18F-suberoylanilide hydroxamic acid]
- dosed compound still present in whole blood ([1]; formulation A (60% PEG400, 40% water)): < 1%
- dosed compound still present in whole blood ([1]; formulation B (10%DMSO, 90% water)): ~3%
- terminal half-life relative to initial t1/2 ([1]; single bolus i.v.): approximately 10 times longer
- HDAC potency [2]: low nanomolar potency
- concentration in cardiac tissue [3]: comparatively low concentrations
- tissues with highest concentration [3]: kidney, liver and blood
- tissues with lowest concentration [3]: thymus and brain
- accumulation in tumors [4]: accumulate in tumors in a time-dependent manner

Compound: O=C(CCCCCCC(=O)Nc1ccc([19F])cc1)NO [1b, N-Hydroxy-N'-(4-fluorophenyl)octanediamide]
- potency and selectivity of inhibition of primary HDAC targets compared with SAHA ([2]; HDACs 1–3 and 6): virtually indistinguishable from SAHA
- HDAC isoforms inhibited ([2]; profiled against purified HDACs 1–9): inhibited only HDACs 1–3 and 6

Compound: Nc1ccccc1NC(=O)c1ccc(CNC(=O)OCc2cccnc2)cc1 [5b]
- HDAC isoform selectivity [5]: selective for HDAC1–3
- potency relative to SAHA (fold less potent) [5]: 20–70 fold

Compound: O=C(C[18F])NCCCCCC(=O)Nc1ccccc1 [compound 4, 6-([18F]-fluoroacetamide)-1-hexanoicanilide]
- metabolism in vivo [6]: rapidly metabolized in vivo
